One block for each compound: values may come before it. Active and inactive are the calls of the source. No cut-off for these calls is given here.
Key:
C6 [1] = assay: Cytotoxicity against rat C6 cells assessed as reduction in cell viability after 72 hrs by MTT assay; format: functional, cell-based; settings: C6, 72 h
How it was run: (§1)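 Cells seeded in triplicate at 3 × 10³ cells/well: 293_CHI3L1, U373 and C6 in DMEM; UPN1 in alpha-MEM; Granta, JeKo and Mino in RPMI. Compounds added by serial dilution at final 0.01, 0.1, 1, 10 and 100 µM for 72 h. MTT read-out gives viable cells as % of DMSO vehicle control. IC50 is the concentration giving 50% cell death versus control.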

HEK293 [2] = assay: Cytotoxicity against HEK293 cells overexpressing CHI3L1 gene assessed as reduction in cell viability after 72 hrs by MTT assay; format: functional, cell-based; settings: Homo sapiens, HEK293, 72 h; how it was run: as §1
Granta [3] = assay: Cytotoxicity against human Granta cells assessed as reduction in cell viability after 72 hrs by MTT assay; format: functional, cell-based; how it was run: as §1
[4] = target: T1, Mitogen-activated protein kinase; ERK1/ERK2 (Homo sapiens) (UniProt P27361+P28482); assay: Inhibition of ERK1/2 phosphorylation in human HEK293 cells overexpressing CHI3L1 gene after 24 hrs by Western blot analysis; format: cell-based
How it was run: (§2)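 293_CHI3L1 or U373 cells seeded in triplicate at 10⁵ cells/well in DMEM/10% FBS and grown to near-confluence. Serum-starved 24 h; U373 then stimulated with 10% FBS. Treated with compound 24 h. Lysates run on 10% SDS–PAGE and blotted for phospho-ERK1/2 or phospho-AKT1 (4 °C overnight), ECL detection. Membranes stripped and reprobed for β-actin.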

[5] = Cytotoxicity against human U373 cells assessed as reduction in cell viability after 72 hrs by MTT assay; format: functional, cell-based, U-373MG ATCC; settings: U373 MG; how it was run: as §1
[6] = Cytotoxicity against human UPN1 cells assessed as reduction in cell viability after 72 hrs by MTT assay; format: functional, cell-based; settings: UPN1, 72 h; how it was run: as §1
[7] = target: RAC-alpha serine/threonine-protein kinase (Homo sapiens) (UniProt P31749); assay: Inhibition of AKT1 phosphorylation in human U373 cells overexpressing CHI3L1 gene after 24 hrs by Western blot analysis; format: cell-based; settings: U-373MG ATCC; how it was run: as §2
[8] = target: RAC-alpha serine/threonine-protein kinase (Homo sapiens) (UniProt P31749); assay: Inhibition of AKT1 phosphorylation in human HEK293 cells overexpressing CHI3L1 gene after 24 hrs by Western blot analysis; format: cell-based; how it was run: as §2
[9] = target: T1, Mitogen-activated protein kinase; ERK1/ERK2 (Homo sapiens); assay: Inhibition of ERK1/2 phosphorylation in human U373 cells overexpressing CHI3L1 gene after 24 hrs by Western blot analysis; format: cell-based; settings: U-373MG ATCC; how it was run: as §2
[10] = Cytotoxicity against human Jeko cells assessed as reduction in cell viability after 72 hrs by MTT assay; format: functional, cell-based; settings: JeKo-1, 72 h; how it was run: as §1
[11] = Cytotoxicity against human Mino cells assessed as reduction in cell viability after 72 hrs by MTT assay; format: functional, cell-based; how it was run: as §1
[12] = Antitumor activity against human Small cell lung cancer cells xenografted in mouse assessed as tumor growth inhibition; format: functional, Cancer cell lines
C6 [13] = assay: Cytotoxicity against rat C6 cells assessed as reduction in cell viability at 1 uM after 72 hrs by MTT assay in presence of temozolomide; format: functional
How it was run: (§3)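 U373 or C6 glioma cells seeded in triplicate at 3 × 10³ cells/well in DMEM. Exposed 72 h to temozolomide at final 10, 100, 250, 500 and 1000, alone or combined with 1 µM bradykinin antagonist. MTT read-out gives viability as % of vehicle control. Mean of two experiments run in triplicate.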

[14] = target: RAC-alpha serine/threonine-protein kinase (Homo sapiens) (UniProt P31749); assay: Inhibition of AKT1 phosphorylation in human U373 cells at 10 uM after 24 hrs by Western blot analysis; format: cell-based; settings: U-373MG ATCC; how it was run: as §2
[15] = target: RAC-alpha serine/threonine-protein kinase (Homo sapiens) (UniProt P31749); assay: Inhibition of AKT1 phosphorylation in human HEK293 cells overexpressing CHI3L1 gene at 50 uM after 24 hrs by Western blot analysis; format: cell-based; how it was run: as §2
[16] = target: RAC-alpha serine/threonine-protein kinase (Homo sapiens) (UniProt P31749); assay: Inhibition of AKT1 phosphorylation in human HEK293 cells overexpressing CHI3L1 gene at 10 uM after 24 hrs by Western blot analysis; format: cell-based; how it was run: as §2
[17] = target: T1, Mitogen-activated protein kinase; ERK1/ERK2 (Homo sapiens); assay: Inhibition of ERK1/2 phosphorylation in human HEK293 cells overexpressing CHI3L1 gene at 10 uM after 24 hrs by Western blot analysis; format: cell-based; how it was run: as §2
[18] = target: T1, Mitogen-activated protein kinase; ERK1/ERK2 (Homo sapiens); assay: Inhibition of ERK1/2 phosphorylation in human U373 cells at 50 uM after 24 hrs by Western blot analysis; format: cell-based; settings: U-373MG ATCC; how it was run: as §2
[19] = (§4) Cytotoxicity against human U373 cells assessed as reduction in cell viability at 1 uM after 72 hrs by MTT assay in presence of temozolomide; format: functional, U-373MG ATCC; how it was run: as §3
[20] = target: T1, Mitogen-activated protein kinase; ERK1/ERK2 (Homo sapiens); assay: Inhibition of ERK1/2 phosphorylation in human HEK293 cells overexpressing CHI3L1 gene at 50 uM after 24 hrs by Western blot analysis; format: cell-based; how it was run: as §2
[21] = Cytotoxicity against human Small cell lung cancer cells assessed as reduction in cell viability after 72 hrs by MTT assay; format: functional, cell-based; settings: Cancer cell lines
HEK293 [22] = assay: Cytotoxicity against HEK293 cells overexpressing CHI3L1 gene assessed as reduction in cell viability at 50 uM after 72 hrs by MTT assay; format: functional, cell-based; settings: Homo sapiens
[23] = Cytotoxicity against human Jeko cells assessed as viable cells at 100 uM after 72 hrs by MTT assay; format: functional; settings: JeKo-1, 72 h, read-out: Activity; how it was run: as §1
Granta [24] = assay: Cytotoxicity against human Granta cells assessed as reduction in cell viability at 100 uM after 72 hrs by MTT assay; format: functional, cell-based; how it was run: as §1
[25] = Cytotoxicity against human UPN1 cells assessed as viable cells at 100 uM after 72 hrs by MTT assay; format: functional; settings: UPN1, 72 h, read-out: Activity; how it was run: as §1
Mino = assay: Cytotoxicity against human Mino cells assessed as reduction in cell viability at 100 uM after 72 hrs by MTT assay; format: functional, cell-based; how it was run: as §1
U-373MG ATCC = assay: as §4; format: functional; how it was run: as §3

T1 sequence (P27361 whole entry, looked up): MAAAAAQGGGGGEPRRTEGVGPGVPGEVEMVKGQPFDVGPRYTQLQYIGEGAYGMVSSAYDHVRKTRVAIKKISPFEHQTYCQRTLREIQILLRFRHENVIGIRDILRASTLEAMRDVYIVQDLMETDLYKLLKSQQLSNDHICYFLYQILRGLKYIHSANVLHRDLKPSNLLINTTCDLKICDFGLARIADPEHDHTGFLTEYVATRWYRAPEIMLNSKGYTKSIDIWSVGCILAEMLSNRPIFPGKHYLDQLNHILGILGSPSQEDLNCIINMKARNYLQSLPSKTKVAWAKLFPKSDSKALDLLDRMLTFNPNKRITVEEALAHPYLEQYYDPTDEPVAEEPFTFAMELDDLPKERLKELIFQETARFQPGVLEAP
T1 sequence (P28482 whole entry, looked up): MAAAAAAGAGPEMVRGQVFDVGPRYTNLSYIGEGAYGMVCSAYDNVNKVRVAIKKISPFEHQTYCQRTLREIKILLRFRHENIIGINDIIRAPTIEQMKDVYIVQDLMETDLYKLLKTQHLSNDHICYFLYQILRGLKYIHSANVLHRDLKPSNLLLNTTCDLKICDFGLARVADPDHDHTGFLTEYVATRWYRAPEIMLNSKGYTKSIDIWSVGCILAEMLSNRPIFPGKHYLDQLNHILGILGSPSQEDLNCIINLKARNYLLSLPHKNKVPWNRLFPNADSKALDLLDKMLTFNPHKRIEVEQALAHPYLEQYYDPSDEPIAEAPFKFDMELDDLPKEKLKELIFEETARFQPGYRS
Chain of RAC-alpha serine/threonine-protein kinase (Homo sapiens) (P31749 whole entry): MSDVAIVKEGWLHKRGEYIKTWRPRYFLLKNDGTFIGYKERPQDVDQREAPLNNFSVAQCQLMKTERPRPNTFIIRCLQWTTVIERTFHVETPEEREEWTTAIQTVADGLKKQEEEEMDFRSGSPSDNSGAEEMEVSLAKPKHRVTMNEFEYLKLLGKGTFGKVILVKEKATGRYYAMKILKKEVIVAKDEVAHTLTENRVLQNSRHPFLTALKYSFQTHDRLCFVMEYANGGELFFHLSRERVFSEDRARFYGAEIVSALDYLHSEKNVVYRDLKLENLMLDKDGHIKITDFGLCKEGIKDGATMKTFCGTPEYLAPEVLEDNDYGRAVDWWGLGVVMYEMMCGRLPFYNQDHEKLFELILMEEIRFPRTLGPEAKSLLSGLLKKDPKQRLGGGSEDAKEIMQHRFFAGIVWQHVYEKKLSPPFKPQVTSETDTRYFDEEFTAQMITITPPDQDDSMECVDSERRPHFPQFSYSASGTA

inhibition [4]: inactive | inhibition [7]: inactive | inhibition [8]: inactive | inhibition [9]: inactive
Compound: N=C(N)NCCC[C@H](NC(=O)C1CC2CCCCC2N1C(=O)[C@H](NC(=O)[C@H](CO)NC(=O)[C@@H](NC(=O)CNC(=O)[C@@H]1C[C@@H](O)CN1C(=O)[C@@H]1CCCN1C(=O)[C@H](CCCNC(=N)N)NC(=O)[C@@H](CCCNC(=N)N)NC(=O)/C=C/c1c(F)c(F)c(F)c(F)c1F)C1Cc2ccccc2C1)C1Cc2ccccc2C1)C(=O)O (some centres not stated)
IC50 (C6 [1]): 37 µM | IC50 (HEK293 [2]): 67.9 µM | IC50 (Granta [3]): > 100 µM | IC50 [5]: > 100 µM | IC50 [6]: > 100 µM | IC50 [10]: 50.5 µM

Compound: O=C1N=C(N2N=C(c3ccc(Cl)cc3)CC2c2ccc(Cl)cc2)S/C1=C1\C(=O)Nc2ccc(Br)cc21 (configuration not stated)
IC50 [11]: 0.73 µM

Compound: O=C1N=C(N2N=C(c3ccccc3)CC2c2ccc(Cl)cc2)S/C1=C1\C(=O)Nc2ccccc21 (configuration not stated)
IC50 (Granta [3]): > 100 µM | IC50 [6]: > 100 µM | IC50 [10]: > 100 µM

Compound: CN(C)c1ccc(C2CC(c3ccc(Cl)cc3)=NN2C2=NC(=O)/C(=C3/C(=O)Nc4ccc(Br)cc43)S2)cc1 (configuration not stated)
IC50 [11]: 0.16 µM

inhibition [14]: Active | inhibition [4]: Dose-dependent effect | inhibition [15]: Active | inhibition [16]: Active | inhibition [17]: Active | inhibition [18]: inactive | inhibition [20]: Active | inhibition [7]: Dose-dependent effect | inhibition [8]: Dose-dependent effect | inhibition [9]: Dose-dependent effect
Compound: CC1(C)CC(NC(=O)[C@H](Cc2ccc(OCc3c(Cl)cccc3Cl)cc2)NC(=O)/C=C/c2c(F)c(F)c(F)c(F)c2F)CC(C)(C)N1
TGI [12]: 91% | IC50 (C6 [1]): 4 µM | Activity (C6 [13]): 80% | IC50 (HEK293 [2]): 3.8 µM | IC50 (Granta [3]): 63.3 µM | IC50 [5]: 3.3 µM | Activity [19]: 80% | IC50 [6]: > 100 µM | IC50 [21]: 1.8 µM | inhibition (HEK293 [22]): Active | IC50 [10]: 49.3 µM

Compound: O=C1N=C(N2N=C(c3ccc(Br)cc3)CC2c2ccc(Cl)cc2)S/C1=C1\C(=O)Nc2ccccc21 (configuration not stated)
IC50 [11]: 10 µM

Compound: COc1ccc(-c2nnc(NC(=O)CN3C(=O)S/C(=C\c4ccc(N(C)C)cc4)C3=O)o2)cc1
IC50 (Granta [3]): > 100 µM | IC50 [6]: > 100 µM | IC50 [10]: > 100 µM

Compound: O=C1N=C(N2N=C(c3ccc(Cl)cc3)CC2c2ccc(Cl)cc2)S/C1=C1\C(=O)Nc2ccccc21 (configuration not stated)
viability at 100 µM [23]: 60% | Activity (Granta [24]): inactive | viability at 100 µM [25]: 60% | Activity (Mino): inactive | IC50 [11]: 68.2 µM

Compound: O=C1N=C(N2N=C(c3ccc(Br)cc3)CC2c2ccc(Cl)cc2)S/C1=C1\C(=O)Nc2ccc(Br)cc21 (configuration not stated)
IC50 [11]: 0.27 µM

Compound: O=C1N=C(N2N=C(c3ccc(Br)cc3)CC2c2ccc(Cl)cc2)S/C1=C1\C(=O)Nc2ccc(Cl)cc21 (configuration not stated)
IC50 [11]: 7.4 µM

Compound: CC1(C)CC(NC(=O)[C@H](Cc2ccc(OCc3c(Cl)cccc3Cl)cc2)NC(=O)OCC2c3ccccc3-c3ccccc32)CC(C)(C)N1
IC50 (C6 [1]): 15 µM | Activity (C6 [13]): inactive | IC50 (HEK293 [2]): 25.8 µM | IC50 (Granta [3]): 41.2 µM | IC50 [5]: 20 µM | Activity (U-373MG ATCC): inactive | IC50 [6]: > 100 µM | IC50 [10]: 52.3 µM

Compound: COc1ccc(NC(=O)COc2ccc(Cl)cc2/C=C2\SC(=S)N(Nc3nc4ccccc4s3)C2=O)cc1
IC50 [11]: 55.3 µM

Compound: O=C1N=C(N2N=C(c3ccc(Cl)cc3)CC2c2ccc(Cl)cc2)S/C1=C1\C(=O)Nc2ccc(Cl)cc21 (configuration not stated)
IC50 (C6 [1]): 1.22 µM | IC50 [11]: 80.7 µM

Compound: O=C1N=C(Nc2ccc(O)cc2)S/C1=C\c1ccc(Cl)cc1
IC50 (Granta [3]): > 100 µM | IC50 [6]: > 100 µM | IC50 [10]: > 100 µM | IC50 [11]: 61.2 µM

From ChEMBL document CHEMBL3351641, “Bradykinin antagonists and thiazolidinone derivatives as new potential anti-cancer compounds” (Bioorg Med Chem, 2014)
